Test results published in ChEMBL document CHEMBL4152256, “Structure-activity relationship of new antimalarial 1-aryl-3-susbtituted propanol derivatives: Synthesis, preliminary toxicity profiling, parasite life cycle stage studies, target exploration, and targeted delivery” (Eur J Med Chem, 2018).

Tests used:
[1] = Genotoxicity in Salmonella typhimurium TA1535 harboring pSK1002 assessed as umu gene induction at 0.016 mg/ml in absence of Sprague-Dawley rat liver S9 fraction after by SOS/umu assay relative to control; assay type: toxicity, organism-based; details: salmonella enterica subsp. enterica serovar typhimurium, read-out: FC
[2] = Cytotoxicity against human HepG2A16 cells by MTT assay; assay type: cell-based; details: HepG2A16 cells
Method in brief: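 MTT viability assay on HepG2-A16 cells, giving CC50 values.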

[3] = Solubility of the compound in DSPC:cholesterol:DSPE-PEG2000-Mal:DOPE-Rho lipid mixture at 250 uM; assay type: physicochemical
Method in brief: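 Compound added at 250 µM drug to the initial liposome lipid mixture (10 mM total lipid); precipitation and UV-visible absorbance above 300 nm assessed after encapsulation, removal of unencapsulated material and extraction with 1% w/v SDS in RPMI-A.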

Plasmodium falciparum [4] = assay: Antiplasmodial activity against multidrug-resistant Plasmodium falciparum FCR-3 by [3H]-hypoxanthine incorporation assay; assay type: functional, organism-based, FCR-3/Gambia; details: Plasmodium falciparum, FCR-3/Gambia
Method in brief: (§1)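 Blood-stage P. falciparum 3D7 and FCR-3 were tested by a modified [3H]-hypoxanthine incorporation assay. Chloroquine was the reference in all runs.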

[5] = Genotoxicity in Salmonella typhimurium TA1535 harboring pSK1002 assessed as survival at 0.0005 mg/ml in presence of Sprague-Dawley rat liver S9 fraction after by SOS/umu assay relative to control; assay type: toxicity, organism-based; details: salmonella enterica subsp. enterica serovar typhimurium, read-out: Survival
[6] = Genotoxicity in Salmonella typhimurium TA1535 harboring pSK1002 assessed as survival at 0.016 mg/ml in presence of Sprague-Dawley rat liver S9 fraction after by SOS/umu assay relative to control; assay type: toxicity, organism-based; details: salmonella enterica subsp. enterica serovar typhimurium, read-out: Survival
[7] = Genotoxicity in Salmonella typhimurium TA1535 harboring pSK1002 assessed as umu gene induction at 0.016 mg/ml in presence of Sprague-Dawley rat liver S9 fraction after by SOS/umu assay relative to control; assay type: toxicity, organism-based; details: salmonella enterica subsp. enterica serovar typhimurium, read-out: FC
[8] = Genotoxicity in Salmonella typhimurium TA1535 harboring pSK1002 assessed as umu gene induction at 0.001 mg/ml in absence of Sprague-Dawley rat liver S9 fraction after by SOS/umu assay relative to control; assay type: toxicity, organism-based; details: salmonella enterica subsp. enterica serovar typhimurium, read-out: FC
[9] = Genotoxicity in Salmonella typhimurium TA1535 harboring pSK1002 assessed as survival at 0.0002 mg/ml in absence of Sprague-Dawley rat liver S9 fraction after by SOS/umu assay relative to control; assay type: toxicity, organism-based; details: salmonella enterica subsp. enterica serovar typhimurium, read-out: Survival
Plasmodium falciparum [10] = assay: Antiplasmodial activity against chloroquine-sensitive Plasmodium falciparum 3D7 by [3H]-hypoxanthine incorporation assay; assay type: functional, organism-based; details: Plasmodium falciparum, 3D7; method in brief: as §1
[11] = Genotoxicity in Salmonella typhimurium TA1535 harboring pSK1002 assessed as umu gene induction at 0.0002 mg/ml in absence of Sprague-Dawley rat liver S9 fraction after by SOS/umu assay relative to control; assay type: toxicity, organism-based; details: salmonella enterica subsp. enterica serovar typhimurium, read-out: FC
[12] = Genotoxicity in Salmonella typhimurium TA1535 harboring pSK1002 assessed as umu gene induction at 0.001 mg/ml in presence of Sprague-Dawley rat liver S9 fraction after by SOS/umu assay relative to control; assay type: toxicity, organism-based; details: salmonella enterica subsp. enterica serovar typhimurium, read-out: FC
[13] = Genotoxicity in Salmonella typhimurium TA1535 harboring pSK1002 assessed as umu gene induction at 0.002 mg/ml in absence of Sprague-Dawley rat liver S9 fraction after by SOS/umu assay relative to control; assay type: toxicity, organism-based; details: salmonella enterica subsp. enterica serovar typhimurium, read-out: FC
[14] = Genotoxicity in Salmonella typhimurium TA1535 harboring pSK1002 assessed as umu gene induction at 0.0005 mg/ml in presence of Sprague-Dawley rat liver S9 fraction after by SOS/umu assay relative to control; assay type: toxicity, organism-based; details: salmonella enterica subsp. enterica serovar typhimurium, read-out: FC
[15] = Genotoxicity in Salmonella typhimurium TA1535 harboring pSK1002 assessed as survival at 0.0005 mg/ml in absence of Sprague-Dawley rat liver S9 fraction after by SOS/umu assay relative to control; assay type: toxicity, organism-based; details: salmonella enterica subsp. enterica serovar typhimurium, read-out: Survival
[16] = Genotoxicity in Salmonella typhimurium TA1535 harboring pSK1002 assessed as survival at 0.004 mg/ml in presence of Sprague-Dawley rat liver S9 fraction after by SOS/umu assay relative to control; assay type: toxicity, organism-based; details: salmonella enterica subsp. enterica serovar typhimurium, read-out: Survival
[17] = Selectivity index, ratio of CC50 for human HepG2A16 cells by MTT assay to IC50 for multidrug-resistant Plasmodium falciparum FCR-3; assay type: toxicity; details: HepG2A16 cells, read-out: Ratio CC50/IC50
Method in brief: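 HepG2-A16 human hepatoma cells were tested by MTT viability assay to give CC50. Blood-stage activity was measured against the multidrug-resistant P. falciparum FCR-3 strain by [3H]-hypoxanthine incorporation to give IC50. SI = CC50 HepG2 / FCR-3 IC50.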

[18] = Genotoxicity in Salmonella typhimurium TA1535 harboring pSK1002 assessed as umu gene induction at 0.008 mg/ml in presence of Sprague-Dawley rat liver S9 fraction after by SOS/umu assay relative to control; assay type: toxicity, organism-based; details: salmonella enterica subsp. enterica serovar typhimurium, read-out: FC
[19] = Genotoxicity in Salmonella typhimurium TA1535 harboring pSK1002 assessed as umu gene induction at 0.004 mg/ml in presence of Sprague-Dawley rat liver S9 fraction after by SOS/umu assay relative to control; assay type: toxicity, organism-based; details: salmonella enterica subsp. enterica serovar typhimurium, read-out: FC
[20] = Genotoxicity in Salmonella typhimurium TA1535 harboring pSK1002 assessed as umu gene induction at 0.0005 mg/ml in absence of Sprague-Dawley rat liver S9 fraction after by SOS/umu assay relative to control; assay type: toxicity, organism-based; details: salmonella enterica subsp. enterica serovar typhimurium, read-out: FC
[21] = Genotoxicity in Salmonella typhimurium TA1535 harboring pSK1002 assessed as survival at 0.001 mg/ml in presence of Sprague-Dawley rat liver S9 fraction after by SOS/umu assay relative to control; assay type: toxicity, organism-based; details: salmonella enterica subsp. enterica serovar typhimurium, read-out: Survival
[22] = Genotoxicity in Salmonella typhimurium TA1535 harboring pSK1002 assessed as survival at 0.0002 mg/ml in presence of Sprague-Dawley rat liver S9 fraction after by SOS/umu assay relative to control; assay type: toxicity, organism-based; details: salmonella enterica subsp. enterica serovar typhimurium, read-out: Survival
[23] = Genotoxicity in Salmonella typhimurium TA1535 harboring pSK1002 assessed as survival at 0.008 mg/ml in absence of Sprague-Dawley rat liver S9 fraction after by SOS/umu assay relative to control; assay type: toxicity, organism-based; details: salmonella enterica subsp. enterica serovar typhimurium, read-out: Survival
[24] = Genotoxicity in Salmonella typhimurium TA1535 harboring pSK1002 assessed as survival at 0.002 mg/ml in presence of Sprague-Dawley rat liver S9 fraction after by SOS/umu assay relative to control; assay type: toxicity, organism-based; details: salmonella enterica subsp. enterica serovar typhimurium, read-out: Survival
[25] = Genotoxicity in Salmonella typhimurium TA1535 harboring pSK1002 assessed as survival at 0.016 mg/ml in absence of Sprague-Dawley rat liver S9 fraction after by SOS/umu assay relative to control; assay type: toxicity, organism-based; details: salmonella enterica subsp. enterica serovar typhimurium, read-out: Survival
[26] = Genotoxicity in Salmonella typhimurium TA1535 harboring pSK1002 assessed as survival at 0.002 mg/ml in absence of Sprague-Dawley rat liver S9 fraction after by SOS/umu assay relative to control; assay type: toxicity, organism-based; details: salmonella enterica subsp. enterica serovar typhimurium, read-out: Survival
[27] = Genotoxicity in Salmonella typhimurium TA1535 harboring pSK1002 assessed as umu gene induction at 0.004 mg/ml in absence of Sprague-Dawley rat liver S9 fraction after by SOS/umu assay relative to control; assay type: toxicity, organism-based; details: salmonella enterica subsp. enterica serovar typhimurium, read-out: FC
[28] = Genotoxicity in Salmonella typhimurium TA1535 harboring pSK1002 assessed as umu gene induction at 0.008 mg/ml in absence of Sprague-Dawley rat liver S9 fraction after by SOS/umu assay relative to control; assay type: toxicity, organism-based; details: salmonella enterica subsp. enterica serovar typhimurium, read-out: FC
[29] = Genotoxicity in Salmonella typhimurium TA1535 harboring pSK1002 assessed as survival at 0.004 mg/ml in absence of Sprague-Dawley rat liver S9 fraction after by SOS/umu assay relative to control; assay type: toxicity, organism-based; details: salmonella enterica subsp. enterica serovar typhimurium, read-out: Survival
[30] = Genotoxicity in Salmonella typhimurium TA1535 harboring pSK1002 assessed as umu gene induction at 0.002 mg/ml in presence of Sprague-Dawley rat liver S9 fraction after by SOS/umu assay relative to control; assay type: toxicity, organism-based; details: salmonella enterica subsp. enterica serovar typhimurium, read-out: FC
[31] = Genotoxicity in Salmonella typhimurium TA1535 harboring pSK1002 assessed as umu gene induction at 0.0002 mg/ml in presence of Sprague-Dawley rat liver S9 fraction after by SOS/umu assay relative to control; assay type: toxicity, organism-based; details: salmonella enterica subsp. enterica serovar typhimurium, read-out: FC
[32] = Genotoxicity in Salmonella typhimurium TA1535 harboring pSK1002 assessed as survival at 0.001 mg/ml in absence of Sprague-Dawley rat liver S9 fraction after by SOS/umu assay relative to control; assay type: toxicity, organism-based; details: salmonella enterica subsp. enterica serovar typhimurium, read-out: Survival
[33] = Genotoxicity in Salmonella typhimurium TA1535 harboring pSK1002 assessed as survival at 0.008 mg/ml in presence of Sprague-Dawley rat liver S9 fraction after by SOS/umu assay relative to control; assay type: toxicity, organism-based; details: salmonella enterica subsp. enterica serovar typhimurium, read-out: Survival

Row | SMILES | CC50 [2] | solubility [3] | IC50 (Plasmodium falciparum [4]) | viability at 0.0005 mg/ml [5] | fold induction at 0.001 mg/ml [8] | viability at 0.0002 mg/ml [9] | IC50 (Plasmodium falciparum [10]) | fold induction at 0.0002 mg/ml [11] | fold induction at 0.001 mg/ml [12] | fold induction at 0.002 mg/ml [13] | fold induction at 0.0005 mg/ml [14] | viability at 0.0005 mg/ml [15] | viability at 0.004 mg/ml [16] | selectivity ratio [17] | fold induction at 0.004 mg/ml [19] | fold induction at 0.0005 mg/ml [20] | viability at 0.001 mg/ml [21] | viability at 0.0002 mg/ml [22] | viability at 0.002 mg/ml [24] | viability at 0.002 mg/ml [26] | also measured
1 | OC(CCN1CCN(C(c2ccccc2)c2ccccc2)CC1)c1ccc(Cl)cc1 (stereo not drawn) | 462 µM | Insoluble | 3.93 µM | 94.3% | 1.1 | 105% | 24.9 µM | 1 | 0.6 | 1 | 0.6 | 110% | 89.5% | 118 | 1 | 0.9 | 96.7% | 96.4% | 88.9% | 108% | fold induction at 0.016 mg/ml [1]: 0.9; viability at 0.016 mg/ml [6]: 86.6%; fold induction at 0.016 mg/ml [7]: 1.1; fold induction at 0.008 mg/ml [18]: 0.9; viability at 0.008 mg/ml [23]: 125%; viability at 0.016 mg/ml [25]: 112%; fold induction at 0.004 mg/ml [27]: 1; fold induction at 0.008 mg/ml [28]: 0.9; viability at 0.004 mg/ml [29]: 102%; fold induction at 0.002 mg/ml [30]: 0.7; fold induction at 0.0002 mg/ml [31]: 1; viability at 0.001 mg/ml [32]: 106%; viability at 0.008 mg/ml [33]: 98.8%
2 | OC(CCN1CCN(C(c2ccccc2)c2ccccc2)CC1)c1ccc(F)c(Cl)c1 (stereo not drawn) | 269 µM | Insoluble | 1.39 µM | 97.7% | 1 | 110% | 5.11 µM | 0.8 | 0.5 | 1 | 0.9 | 117% | 87.7% | 194 | 1.2 | 0.9 | 91.4% | 92.3% | 73.1% | 103% | fold induction at 0.004 mg/ml [27]: 0.8; viability at 0.004 mg/ml [29]: 119%; fold induction at 0.002 mg/ml [30]: 1.1; fold induction at 0.0002 mg/ml [31]: 1; viability at 0.001 mg/ml [32]: 105%
